What was measured:
Adenosine receptor A1 [1] = target: T1, Adenosine receptor A1 (Rattus norvegicus, UniProt P25099); assay: Displacement of [3H]CCPA from adenosine A1 receptor in rat brain cortex; type: tissue-based
T1 sequence (P25099 whole entry): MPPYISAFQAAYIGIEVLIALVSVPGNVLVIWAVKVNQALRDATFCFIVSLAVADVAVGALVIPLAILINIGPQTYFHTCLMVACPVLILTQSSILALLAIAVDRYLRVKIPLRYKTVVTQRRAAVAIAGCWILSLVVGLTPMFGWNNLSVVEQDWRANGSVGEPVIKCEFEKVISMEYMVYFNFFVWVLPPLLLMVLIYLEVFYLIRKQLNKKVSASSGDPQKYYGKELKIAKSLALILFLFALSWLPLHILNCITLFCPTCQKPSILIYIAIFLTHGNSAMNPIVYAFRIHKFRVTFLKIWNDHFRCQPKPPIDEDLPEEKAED
Outline: (§1)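 Radioligand binding to rat A1 receptors in rat brain cortical membrane preparations. Values are given as Ki, or as % inhibition of radioligand binding at the indicated concentration.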

Adenosine receptor A2a = Adenosine receptor A2a (Rattus norvegicus, UniProt P30543); assay: Displacement of [3H]MSX-2 from adenosine A2A receptor in rat brain striatum; type: tissue-based
Chain of Adenosine receptor A2a (P30543 whole entry): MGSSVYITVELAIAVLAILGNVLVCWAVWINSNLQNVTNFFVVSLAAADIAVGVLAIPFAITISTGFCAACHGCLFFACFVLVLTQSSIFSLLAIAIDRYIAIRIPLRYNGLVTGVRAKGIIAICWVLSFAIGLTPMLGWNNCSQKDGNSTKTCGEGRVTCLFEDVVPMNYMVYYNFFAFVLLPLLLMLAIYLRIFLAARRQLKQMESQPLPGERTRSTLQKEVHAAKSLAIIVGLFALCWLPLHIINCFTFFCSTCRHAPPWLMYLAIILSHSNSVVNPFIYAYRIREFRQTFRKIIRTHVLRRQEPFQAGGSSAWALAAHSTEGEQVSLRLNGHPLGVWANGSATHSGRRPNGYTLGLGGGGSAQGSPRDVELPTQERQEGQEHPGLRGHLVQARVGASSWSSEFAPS

[2] = target: T2, Adenosine receptor A3 (Homo sapiens) (UniProt P0DMS8); assay: Displacement of [3H]PSB-11 from human adenosine A3 receptor expressed in CHO cells relative to control; type: cell-based; design: concentration or dose not given beside the values; details: concentration not given here
T2 sequence (whole entry): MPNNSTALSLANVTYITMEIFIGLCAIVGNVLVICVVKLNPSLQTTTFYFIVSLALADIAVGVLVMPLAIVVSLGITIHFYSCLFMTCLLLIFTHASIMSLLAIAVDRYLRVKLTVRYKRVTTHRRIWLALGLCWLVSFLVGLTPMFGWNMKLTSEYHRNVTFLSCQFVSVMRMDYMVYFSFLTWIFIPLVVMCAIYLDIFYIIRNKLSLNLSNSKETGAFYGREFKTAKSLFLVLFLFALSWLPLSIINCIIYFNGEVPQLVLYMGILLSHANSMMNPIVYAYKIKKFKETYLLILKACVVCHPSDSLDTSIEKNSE

[3] = target: T3, Adenosine receptor A2b (Homo sapiens) (UniProt P29275); assay: Displacement of [3H]PSB-603 from human adenosine A2B receptor relative to control; design: concentration or dose not given beside the values; details: concentration not given here
T3 sequence (whole entry): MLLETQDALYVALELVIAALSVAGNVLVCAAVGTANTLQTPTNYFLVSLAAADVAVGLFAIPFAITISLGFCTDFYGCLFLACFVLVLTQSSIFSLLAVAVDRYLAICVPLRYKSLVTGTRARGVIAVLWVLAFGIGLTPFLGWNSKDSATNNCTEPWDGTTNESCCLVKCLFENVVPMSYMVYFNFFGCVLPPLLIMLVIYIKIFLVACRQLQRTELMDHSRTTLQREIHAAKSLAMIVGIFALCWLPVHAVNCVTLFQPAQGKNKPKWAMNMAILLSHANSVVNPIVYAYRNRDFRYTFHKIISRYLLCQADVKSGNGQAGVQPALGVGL

[4] = target: T4, MAO-B (amine oxidase [flavin-containing] B) (Homo sapiens, UniProt P27338); assay: Inhibition of human MAO-B at 10 uM relative to control
T4 sequence (P27338 whole entry): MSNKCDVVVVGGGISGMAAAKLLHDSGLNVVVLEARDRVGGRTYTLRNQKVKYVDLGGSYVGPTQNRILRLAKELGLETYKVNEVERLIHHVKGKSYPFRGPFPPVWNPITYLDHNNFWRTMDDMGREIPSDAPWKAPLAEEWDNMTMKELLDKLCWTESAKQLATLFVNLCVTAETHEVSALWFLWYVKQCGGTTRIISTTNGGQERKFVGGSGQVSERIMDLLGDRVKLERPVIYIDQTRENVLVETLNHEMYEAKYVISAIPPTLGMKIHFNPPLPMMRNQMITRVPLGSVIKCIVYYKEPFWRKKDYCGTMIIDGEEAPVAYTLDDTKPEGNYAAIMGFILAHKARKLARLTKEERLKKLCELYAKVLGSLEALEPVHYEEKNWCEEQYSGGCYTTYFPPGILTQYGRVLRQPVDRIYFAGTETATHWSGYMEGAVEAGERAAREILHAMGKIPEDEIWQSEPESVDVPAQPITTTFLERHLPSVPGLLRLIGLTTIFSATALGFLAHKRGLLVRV
Outline: (§2)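 Human MAO-A and MAO-B inhibition, screened first at a test concentration of 10 µM.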

[5] = target: T5, Adenosine receptor A1 (Rattus norvegicus) (UniProt P25099); assay: Displacement of [3H]CCPA from adenosine A1 receptor in rat brain cortex relative to control; type: tissue-based; design: concentration or dose not given beside the values; details: concentration not given here; outline: as §1
T5 sequence (whole entry): T1 sequence (P25099 whole entry)

[6] = target: T6, Amine oxidase [flavin-containing] B (Homo sapiens, UniProt P27338); assay: Inhibition of human MAO-B
T6 sequence (P27338 whole entry): T4 sequence (P27338 whole entry)

Adenosine receptor A2b = target: T7, Adenosine receptor A2b (Homo sapiens, UniProt P29275); assay: Displacement of [3H]PSB-603 from human adenosine A2B receptor
T7 sequence (P29275 whole entry): T3 sequence (whole entry)

Adenosine receptor A3 = target: T8, Adenosine receptor A3 (Homo sapiens, UniProt P0DMS8); assay: Displacement of [3H]PSB-11 from human adenosine A3 receptor expressed in CHO cells; type: cell-based
T8 sequence (P0DMS8 whole entry): T2 sequence (whole entry)

Adenosine receptor A1 [7] = target: T9, Adenosine receptor A1 (Homo sapiens, UniProt P30542); assay: Displacement of [3H]CCPA from human adenosine A1 receptor expressed in CHO cells; type: cell-based
T9 sequence (P30542 whole entry): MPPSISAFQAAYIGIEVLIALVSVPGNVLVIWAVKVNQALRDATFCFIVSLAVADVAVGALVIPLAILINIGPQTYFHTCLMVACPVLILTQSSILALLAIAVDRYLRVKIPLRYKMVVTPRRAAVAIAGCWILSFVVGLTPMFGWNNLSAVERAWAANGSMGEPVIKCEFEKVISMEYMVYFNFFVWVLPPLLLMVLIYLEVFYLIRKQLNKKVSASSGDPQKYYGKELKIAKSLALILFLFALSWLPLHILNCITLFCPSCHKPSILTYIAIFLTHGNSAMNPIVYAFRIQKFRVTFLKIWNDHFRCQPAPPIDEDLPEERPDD
Outline: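 Radioligand binding to human receptors recombinantly expressed in Chinese hamster ovary (CHO) cells. Results are Ki, or % inhibition of radioligand binding at the indicated concentration.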

[8] = target: T10, Amine oxidase [flavin-containing] A (Homo sapiens, UniProt P21397); assay: Inhibition of human MAO-A; outline: as §2
T10 sequence (P21397 whole entry): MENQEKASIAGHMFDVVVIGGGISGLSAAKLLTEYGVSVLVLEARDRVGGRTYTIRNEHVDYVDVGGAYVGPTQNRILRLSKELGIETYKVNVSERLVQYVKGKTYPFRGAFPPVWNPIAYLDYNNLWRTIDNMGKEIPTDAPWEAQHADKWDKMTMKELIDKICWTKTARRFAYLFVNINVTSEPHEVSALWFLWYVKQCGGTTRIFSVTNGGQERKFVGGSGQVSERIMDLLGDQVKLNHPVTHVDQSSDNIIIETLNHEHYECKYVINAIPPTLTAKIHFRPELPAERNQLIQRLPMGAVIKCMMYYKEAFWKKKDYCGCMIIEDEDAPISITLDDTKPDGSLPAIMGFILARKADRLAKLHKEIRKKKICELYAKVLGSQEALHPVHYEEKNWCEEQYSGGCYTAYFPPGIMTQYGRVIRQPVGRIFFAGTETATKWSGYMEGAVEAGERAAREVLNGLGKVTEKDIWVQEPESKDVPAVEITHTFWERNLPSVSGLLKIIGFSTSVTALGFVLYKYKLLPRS

[9] = target: T11, MAO-A (amine oxidase [flavin-containing] A) (Homo sapiens, UniProt P21397); assay: Inhibition of human MAO-A at 10 uM relative to control; outline: as §2
T11 sequence (P21397 whole entry): T10 sequence (P21397 whole entry)

## C#CCn1c(=O)c2c(nc3n2CCCN3CCc2cc(OC)c(OC)c(OC)c2)n(C)c1=O
Adenosine receptor A1 [1]
  Ki: > 10 µM
Adenosine receptor A2a
  Ki: 0.723 µM
[2]
  inhibition: 5%
[3]
  inhibition: -2%
[4]
  inhibition at 10 µM: 29%
[5]
  inhibition: 18%
[6]
  IC50: > 10 µM
Adenosine receptor A2b
  Ki: > 1 µM
Adenosine receptor A3
  Ki: > 1 µM

## CCn1c(=O)c2c(nc3n2CCCN3c2ccc(F)cc2)n(CC)c1=O
Adenosine receptor A1 [1]
  Ki: 0.545 µM
Adenosine receptor A2a
  Ki: 1.88 µM
[2]
  inhibition: 29%
[3]
  inhibition: 11%
[4]
  inhibition at 10 µM: 48%
Adenosine receptor A1 [7]
  Ki: 6.65 µM
[6]
  IC50: 10 µM
Adenosine receptor A2b
  Ki: > 1 µM
Adenosine receptor A3
  Ki: > 10 µM

## Cn1c(=O)c2c(nc3n2CCCN3Cc2ccc(Cl)c(Cl)c2)n(C)c1=O
Adenosine receptor A1 [1]
  Ki: 4.01 µM
[8]
  IC50: > 10 µM
Adenosine receptor A2a
  Ki: 3.69 µM
[9]
  inhibition at 10 µM: 10%
[2]
  inhibition: 30%
[3]
  inhibition: 5%
[6]
  IC50: 0.0629 µM
Adenosine receptor A2b
  Ki: > 1 µM
Adenosine receptor A3
  Ki: > 10 µM

## CCn1c(=O)c2c(nc3n2CCCN3C2CCCCC2)n(CC)c1=O
Adenosine receptor A1 [1]
  Ki: 0.321 µM
[8]
  IC50: > 10 µM
Adenosine receptor A2a
  Ki: 1.7 µM
[9]
  inhibition at 10 µM: -3%
[2]
  inhibition: 37%
[3]
  inhibition: 3%
Adenosine receptor A1 [7]
  Ki: 1.04 µM
[6]
  IC50: 3.72 µM
Adenosine receptor A2b
  Ki: > 1 µM
Adenosine receptor A3
  Ki: > 10 µM

## CCn1c(=O)c2c(nc3n2CCCN3CCc2cccc(OC)c2)n(CC)c1=O
Adenosine receptor A1 [1]
  Ki: > 10 µM
Adenosine receptor A2a
  Ki: 2.65 µM
[3]
  inhibition: 29%
[4]
  inhibition at 10 µM: 33%
[5]
  inhibition: 31%
[6]
  IC50: > 10 µM
Adenosine receptor A2b
  Ki: > 1 µM
Adenosine receptor A3
  Ki: 3.41 µM

## C#CCn1c(=O)c2c(nc3n2CCCN3Cc2cccnc2)n(C)c1=O
Adenosine receptor A1 [1]
  Ki: 1.83 µM
Adenosine receptor A2a
  Ki: 6.22 µM
[2]
  inhibition: 4%
[3]
  inhibition: 1%
[4]
  inhibition at 10 µM: 21%
[6]
  IC50: > 10 µM
Adenosine receptor A2b
  Ki: > 0.3 µM
Adenosine receptor A3
  Ki: > 1 µM

## CCn1c(=O)c2c(nc3n2CCCN3CCc2ccccc2OC)n(CC)c1=O
Adenosine receptor A1 [1]
  Ki: 0.506 µM
[8]
  IC50: > 10 µM
Adenosine receptor A2a
  Ki: 1.83 µM
[9]
  inhibition at 10 µM: 28%
[3]
  inhibition: 20%
Adenosine receptor A1 [7]
  Ki: 3.92 µM
[6]
  IC50: 3.26 µM
Adenosine receptor A2b
  Ki: > 1 µM
Adenosine receptor A3
  Ki: 3.03 µM

## Cn1c(=O)c2c(nc3n2CCCN3CC(=O)N2CCN(Cc3ccc(Cl)cc3)CC2)n(C)c1=O
Adenosine receptor A1 [1]
  Ki: > 1.5 µM
Adenosine receptor A2a
  Ki: 9.42 µM
[2]
  inhibition: 23%
[4]
  inhibition at 10 µM: 30%
[5]
  inhibition: -1%
[6]
  IC50: > 10 µM
Adenosine receptor A2b
  Ki: > 1 µM
Adenosine receptor A3
  Ki: > 10 µM

## C#CCn1c(=O)c2c(nc3n2CCCN3Cc2ccc(OC)cc2)n(C)c1=O
Adenosine receptor A1 [1]
  Ki: 0.555 µM
[8]
  IC50: > 10 µM
Adenosine receptor A2a
  Ki: 3.03 µM
[9]
  inhibition at 10 µM: 11%
[3]
  inhibition: 7%
[4]
  inhibition at 10 µM: 50%
Adenosine receptor A1 [7]
  Ki: 10.2 µM
[6]
  IC50: 10 µM

## CCn1c(=O)c2c(nc3n2CCCN3c2cccc(OC)c2)n(CC)c1=O
Adenosine receptor A1 [1]
  Ki: 1.24 µM
[8]
  IC50: > 10 µM
Adenosine receptor A2a
  Ki: 5.37 µM
[9]
  inhibition at 10 µM: 4%
[3]
  inhibition: 21%
[6]
  IC50: 6.39 µM
Adenosine receptor A2b
  Ki: > 1 µM
Adenosine receptor A3
  Ki: 6.8 µM

## Cn1c(=O)c2c(nc3n2CCCN3c2cccc(Cl)c2)n(C)c1=O
Adenosine receptor A1 [1]
  Ki: 4.42 µM
[8]
  IC50: > 10 µM
Adenosine receptor A2a
  Ki: 3.76 µM
[9]
  inhibition at 10 µM: 15%
[2]
  inhibition: 33%
[3]
  inhibition: -4%
[6]
  IC50: 4.96 µM
Adenosine receptor A2b
  Ki: > 1 µM
Adenosine receptor A3
  Ki: > 10 µM

## C#CCn1c(=O)c2c(nc3n2CCCN3c2cc(OC)cc(OC)c2)n(C)c1=O
Adenosine receptor A1 [1]
  Ki: 0.228 µM
Adenosine receptor A2a
  Ki: 2.04 µM
[2]
  inhibition: 28%
[3]
  inhibition: 9%
[4]
  inhibition at 10 µM: 30%
Adenosine receptor A1 [7]
  Ki: 9.65 µM
[6]
  IC50: > 10 µM
Adenosine receptor A2b
  Ki: > 1 µM
Adenosine receptor A3
  Ki: > 1 µM

## Cn1c(=O)c2c(nc(/C=C/c3cccc(Cl)c3)n2C)n(C)c1=O
[8]
  IC50: > 10 µM
[9]
  inhibition at 10 µM: 23%

## C#CCn1c(=O)c2c(nc3n2CCCN3c2ccc(C(C)C)cc2)n(C)c1=O
Adenosine receptor A1 [1]
  Ki: 5.22 µM
[8]
  IC50: > 10 µM
Adenosine receptor A2a
  Ki: 1.48 µM
[9]
  inhibition at 10 µM: 5%
[3]
  inhibition: 17%
[4]
  inhibition at 10 µM: 64%
[6]
  IC50: 10 µM
Adenosine receptor A2b
  Ki: > 1 µM
